# Sampled rows, rich in hits. Any-hit rate of the full collection: about 2.5%.
# SR-BI uptake up: activators of SR-BI mediated DiI-HDL uptake, primary screen, ldlA[mSR-BI] CHO cells, DiI fluorescence. 320,000 compounds, 0.096% hits. 3 h; 100 = double the neutral-control signal. activation, % at 12.5 µM. AID 504775, 2011;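 active = mean replicate activation of at least 60% and every replicate at or above 60%; inconclusive = mean or all-replicate condition met, but not both; inactive = mean below 60% and not all replicates reaching 60%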;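 note: 0% = median plate neutral-control signal and 100% = twice that signal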
#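 Test system: SR-BI-overexpressing, LDLR-lacking CHO cells; Also added: labelled HDL, 10 µg/mL; Measured by: bottom-read cell fluorescence after medium removal, ex 550/em 595 nm; Timing: 3 h uptake period with compound, 37 °C; Buffer or medium: F12, 0.5% BSA, 25 mM HEPES; Doses: single compound concentration, delivered by pin transfer.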
# dFosB activator: activators of delta FosB homodimer, primary screen, biochemical, fluorescence polarization, TAMRA-CDK5 oligo, single point | AID 493131, 2011 | purified delta FosB; percent of positive-control signal above neutral wells | 340,000 compounds, 0.99% hits | activation, % at 25 µM;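 active = mean activation above about 17%, with every replicate also reaching it, limit read from the data, passing the limit was not always enough; inconclusive = only one of the two conditions met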
# Dyrk1A ADPGlo: rat Dyrk1A kinase inhibitors, primary screen, biochemical, single point, plate reader; Dual specificity tyrosine-phosphorylation-regulated kinase 1A (Rattus norvegicus), Q63470; ADP-Glo luminescence, NFATc1 peptide; inhibition, % at 12.5 µM; 310,000 compounds, 0.43% hits; AID 504441, 2011;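 note: plate controls were vehicle with enzyme for no effect and no enzyme for full effect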
# SR-BI DiI inh: inhibitors of SR-BI mediated HDL lipid uptake, primary screen, ldlA[mSR-BI] cells, fluorescence, single point; ldlA[mSR-BI] CHO cells, DiI-HDL uptake fluorescence, 3 h; inhibition, % at 12.5 µM; Scavenger receptor class B member 1 (Mus musculus), Q61009; 320,000 compounds, 0.96% hits; AID 488896, 2010;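 active = mean replicate inhibition of at least 70% and a set share of replicates each scoring 70 or more; inconclusive = meets just one of the two criteria; inactive = fails both criteria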;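 note: 0% = median of neutral control wells and 100% = median of positive control wells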
# NSD2 inh: NSD2 histone methyltransferase inhibitors, primary screen, biochemical, AlphaScreen, single concentration, set 2; NSD2 peptide methylation, 120 min; Histone-lysine N-methyltransferase NSD2 (Homo sapiens), O96028; 310,000 compounds, 0.54% hits; inhibition, % at 12.5 µM
# CDK5 inh: inhibitors of human CDK5/p35 kinase, primary screen, biochemical, single concentration. Cyclin-dependent kinase 5 (Homo sapiens) + Cyclin-dependent kinase 5 activator 1 (Homo …. Recombinant CDK5/p35, ADP-Glo luminescence, 60 min. inhibition, % at 10 µM. 330,000 compounds, 0.01% hits;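 active = highest replicate inhibition of at least 50% and at least 75% of replicates reaching 50%; inconclusive = only one of the two criteria met; inactive = both criteria failed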;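 note: plate controls were DMSO neutral control for no effect and GW8510 at 10 µM for full effect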
# Target sequence (Q00535 whole entry, looked up): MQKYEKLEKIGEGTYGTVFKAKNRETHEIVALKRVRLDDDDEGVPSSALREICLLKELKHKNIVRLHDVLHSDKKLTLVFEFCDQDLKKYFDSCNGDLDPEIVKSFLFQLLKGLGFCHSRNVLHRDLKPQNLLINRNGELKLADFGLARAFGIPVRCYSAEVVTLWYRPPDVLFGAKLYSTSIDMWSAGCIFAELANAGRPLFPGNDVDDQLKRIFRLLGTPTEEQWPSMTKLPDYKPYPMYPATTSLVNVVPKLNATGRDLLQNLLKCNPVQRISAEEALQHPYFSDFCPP
# Target sequence (Q15078 whole entry, looked up): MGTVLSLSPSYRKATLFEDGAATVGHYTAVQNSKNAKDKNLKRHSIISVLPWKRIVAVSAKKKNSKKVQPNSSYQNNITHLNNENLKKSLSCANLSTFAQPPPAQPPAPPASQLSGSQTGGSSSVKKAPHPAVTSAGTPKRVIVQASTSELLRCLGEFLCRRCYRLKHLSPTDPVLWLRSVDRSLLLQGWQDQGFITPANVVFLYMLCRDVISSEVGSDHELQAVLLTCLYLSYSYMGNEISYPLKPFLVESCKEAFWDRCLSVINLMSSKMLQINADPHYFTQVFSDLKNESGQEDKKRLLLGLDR
# The depositor's hits bear a star; u = inconclusive; x = no result given. Cut-off read from the data, not from the text of the source, unless noted: active = inhibition above about 50%; inactive = the rest.
SMILES,SR-BI uptake up,dFosB activator,Dyrk1A ADPGlo,SR-BI DiI inh,NSD2 inh,CDK5 inh
COc1ccccc1NC(=O)c1sc2ncn(CC(=O)N3CCC(C)CC3)c(=O)c2c1C,-4.9,-0.8,-8.2,4.9,-1.1,-0.4
O=C(Nc1nc(-c2cccc3ccccc23)cs1)c1ccc2c(c1)S(=O)(=O)c1ccccc1C2=O,-72.5,-5.1,16.3,72.5*,-0.7,2.9
COc1ccc(C(=O)NCC(=O)OCc2nc(N)nc(Nc3ccccc3C)n2)cc1,4.1,-9.6,6.9,-4.1,-0.1,-6.7
COc1ccc(-c2nn(-c3ccccc3)cc2/C=N/N=C(N)N)cc1OC,-32.0,67.9*,3.0,32.0,10.0,0.9
CC1=Nc2ccccc2/C1=C\c1sc(Nc2ccc(C)cc2)nc1O,-75.0,-14.7,0.7,75.0*,-0.5,-0.3
Oc1cccc(Nc2nc(NCC3CCCO3)c3ccccc3n2)c1 (centres undefined),-3.3,59.2*,39.4,3.3,x,7.3
Cc1ccc2nc(NNC(=O)c3ccc(S(=O)(=O)N4CCc5ccccc5C4)cc3)sc2c1,-119.3,-17.0,9.9,119.3*,x,1.5
COCCNC(=S)Nc1cc2oc3ccccc3c2cc1OC,-92.6,1.4,x,92.6*,-1.4,-1.6
O=C(O)c1nn(-c2ccccc2)nc1-c1nn(-c2ccccc2)nc1C(=O)O,32.2,-7.2,-4.8,-32.2,0.9,-2.1
S=C(c1cn(CCOc2ccccc2)c2ccccc12)N1CCCC1,-18.5,6.7,-1.9,18.5,0.1,0.5
COC(=O)c1ccccc1NC(=O)C1CCN(C(=O)Cc2ccccc2)CC1,x,5.2,0.2,48.9,-0.2,-1.9
COc1ccc(CCNc2cc(C)nc3c(-c4ccccc4OC)cnn23)cc1OC,-90.9,-5.6,2.5,90.9*,-6.2,-0.3
C(=N\n1cnnc1)/c1cn(Cc2ccccc2)c2ccccc12,-23.8,-4.7,-3.9,23.8,-1.4,-0.5
O=C(CSc1nnnn1-c1ccccc1)Nc1ncc(Cc2cccc(Cl)c2Cl)s1,-4.8,77.4*,0.8,4.8,5.1,1.8
C=CCNCCCCOc1ccc(Br)cc1C,23.2,-1.9,-1.0,-23.2,65.8*,1.3
O=C(NCc1ccco1)c1ccc(CS(=O)(=O)c2ccc(Cl)cc2)o1,x,x,x,x,-0.9,x
Cc1cnc(NC(=O)C2(C)CCN2C(=O)C(C)C)s1 (centres undefined),x,x,x,x,1.0,x
NC(=S)N/N=C/c1ccc(-c2ccc(SC(F)F)cc2)o1,-74.3,-8.8,x,74.3*,-0.6,1.3
O=C(Nc1ccc(N2CCCCC2)cc1)c1ccccc1,-8.5,-10.0,3.1,8.5,-0.1,-1.7
C[C@@H](C(=O)N=c1sc2ccccc2n1C)N1C(=O)C2CC=CCC2C1=O (some centres undefined),-12.0,-10.8,1.2,12.0,-0.7,-1.1
COc1cc(OC)cc(-c2c(-c3ccc(F)cc3)c3cc(-c4ccc5[nH]ccc5c4)ccc3n2C)c1,-87.6,1.3,2.2,87.6*,x,-2.6
COc1ccc(CCN(C)CC(=O)Nc2c(C)cc(C)cc2C)cc1OC,-14.8,-4.0,x,14.8,0.0,2.8
COc1ccc(S(=O)(=O)N2CCCCCC2)cc1C(=O)N1CCN(C(C)=O)CC1,x,x,x,x,-0.7,x
COc1ccccc1/C=N\NC(=O)c1cccc(S(=O)(=O)N(C)C)c1,x,x,x,x,2.3,x
CCOc1ccc(/C=C2/C(=N)N3OC(C)=CC3=NC2=O)cc1OC,85.5*,-0.5,3.1,-85.5,-0.8,-0.4
SMILES,SR-BI uptake up,dFosB activator,Dyrk1A ADPGlo,SR-BI DiI inh,NSD2 inh,CDK5 inh
CCCCNC(=O)N1CCC(CCC(=O)N(C)Cc2ccccc2)CC1,4.7,-4.1,x,-4.7,-3.6,-0.9
COc1ccccc1CCNC(=O)c1cccc(NC(=O)CC2SC(N3CCCCC3)=NC2=O)c1 (centres undefined),-80.5,-19.7,-1.9,80.5*,0.9,-3.1
O=c1[nH]c(Cc2ccc(F)cc2)nc2scc(-c3ccc(F)cc3)c12,x,-12.0,-3.6,x,-2.0,-1.5
COc1ccc(NC(=O)COC(=O)CCCC2=NS(=O)(=O)c3ccccc3N2)cc1Cl,0.1,u,28.1,-0.1,0.0,0.5
Cc1cccc(COc2ccccc2C(=O)OCC(=O)N(C)c2c(N)n(Cc3ccccc3)c(=O)[nH]c2=O)c1,-86.6,-6.6,2.3,86.6*,-0.4,0.0
O=S(=O)(c1cccc2nsnc12)N1CCN(Cc2ccccc2)CC1,4.4,-4.7,1.4,-4.4,4.3,-0.6
O=C(CSc1nc(-c2ccc(F)cc2)cc(C(F)(F)F)n1)NCCN1CCOCC1,-73.0,-0.4,-4.9,73.0*,-0.3,-2.0
CC(=C1SC(=S)NC1=O)c1ccc(Cl)c(O)c1,x,x,x,x,4.8,x
CCN1CCN(c2ccc(S(=O)(=O)N3CCCCC3)cc2NC(=O)c2cccc(F)c2)CC1,16.4,-3.1,21.9,-16.4,27.1,0.7
CNC(=S)N/N=C/c1cc(Br)cc(Br)c1O,-3.5,-1.6,9.2,3.5,-4.3,0.8
CCOc1ccc(S(=O)(=O)Nc2ccc3c(c2)c2c(n3S(=O)(=O)c3ccc(OCC)cc3)CCCC2=O)cc1,x,x,x,x,-1.2,x
COc1ccccc1OCCSc1nc2ccccc2n1CC(N)=O,20.9,7.7,-2.4,-20.9,3.9,-0.3
O=c1cc(CN2CCN(C/C=C/c3ccccc3)CC2)c2cc(O)c(-c3ccccc3)cc2o1,-25.5,65.5*,0.3,25.5,30.5,-0.1
Cc1ccc(NC(=O)/C(C#N)=C/c2cn(CC(=O)NCc3ccco3)c3ccccc23)cc1C,-36.2,60.3*,0.8,36.2,x,-0.7
CN(C)/N=C/c1ccc(/C=N/NC(N)=S)o1,-39.3,-1.2,x,39.3,1.7,2.0
Cc1nc2ccccn2c1P(=O)(c1ccccc1)c1ccccc1,x,x,x,x,-2.6,x
CN(C)CCNC(=O)c1cccc2nc3c(ccc4ccccc43)nc12,2.9,72.7*,33.1,-2.9,22.5,0.3
CCOc1ccc(-c2csc(N3CCC(C(N)=O)CC3)n2)cc1,x,x,x,x,0.2,x
CCOC(=O)c1c(C)[nH]c(C(=O)N2CCc3cc(OC)c(OC)cc3C2)c1C,4.2,-3.4,1.9,-4.2,7.3,1.0

# From PubChem
